Many of the other results were omitted from the sample, so hits are more common in it than they were.
CHOP inh: blocks CHOP induction under ER stress | 220,000 tested, 3.8% active | AID 2732 | CHO-K1 CHOP-promoter luciferase, tunicamycin-induced, 15-18 h | inhibition, % at 10 µM;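 active = compounds that reduced the stress-induced luciferase reporter signal by more than about 70% of percent inhibition, limit read from the data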;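 also: 0% = tunicamycin plus vehicle and 100% = wells without tunicamycin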
697 NFkB inh: inhibitors of the PMA/ionomycin-induced NF-kB reporter in 697 B cells. 330,000 tested, 0.33% active. inhibition, % at 4 µM. 697 B-cell NF-kB luciferase reporter, 16 h; in the data active = inhibition above about 35%
XBP1 UPR activ: activators of adaptive arm of unfolded protein response (XBP1); 330,000 tested, 0.33% active; CHO-XBP1 luciferase reporter, IRE1-XBP1 UPR activation, luminescence; percent of tunicamycin response, DMSO as zero; activation, % at 20 µM;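 active = versus positive control, 20 µM dose yields 30% or more activation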;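 also: 100% = tunicamycin at 10 µg/mL and 0% = DMSO only wells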
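Material: CHO cell line with stable XBP1 luciferase reporter; schedule: 16-18 h cell attachment at 37 °C, then 6 h compound exposure; signal: glow luminescence from Steady-Glo reagent; medium: serum-containing F12 medium, 10% FBS; benchmarks: tunicamycin 10 µg/mL and vehicle-only wells; read-out: percent activation relative to tunicamycin reference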
Jurkat NFkB inh: inhibitors of the PMA/ionomycin-induced NF-kB reporter in Jurkat cells. PMA/ionomycin-induced NF-kB luciferase reporter, luminescence. 330,000 tested, 0.53% active. inhibition, % at 4 µM; in the data active = inhibition above about 50%
CHOP UPR activ: apoptotic UPR (CHOP) activation; CHO-CHOP luciferase reporter, luminescence; percent of tunicamycin response over DMSO baseline; activation, % at 10 µM; 330,000 tested, 0.34% active; AID 449763;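 active = at 10 µM dose, activation of 40% or more, normalized to positive control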;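 also: 100% = tunicamycin at 10 µg/mL and 0% = DMSO alone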
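measured by = luciferase luminescence | assay system = CHO-CHOP cells, stable luciferase reporter of PERK-eIF2a-CHOP signalling | amount = 500 reporter cells seeded per well | timing = 6 h compound exposure at 37 °C after overnight seeding | controls = positive tunicamycin 10 µg/mL, negative DMSO alone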
Starred values were filed as active, the others as inactive; . = no result given.

SMILES | CHOP inh | 697 NFkB inh | XBP1 UPR activ | Jurkat NFkB inh | CHOP UPR activ
COc1ccc(NC(=O)c2cc3cc(OC)ccc3oc2=O)cc1 | . | -14 | 0 | -8 | 3
CC1CC(C)CN(C(=O)C2CCC(CNS(=O)(=O)c3ccccc3)CC2)C1 (centres undefined) | . | 19 | -8 | 14 | 3
COc1ccc(-c2noc(Cc3ccccc3OC)n2)cc1 | 92* | -6 | 2 | -11 | -1
OC(COC(c1ccc(Cl)cc1)c1ccc(Cl)cc1)CN1CCc2ccccc2C1 (centres undefined) | 90* | -1 | 2 | 9 | -2
CCOC(=O)C1=C(C)N=C2SC(C)C(=O)N2C1c1cccc(F)c1 (centres undefined) | 47 | 13 | -2 | -2 | -2
COc1cccc(OCC(=O)O/N=C(\N)c2ccc(OC)c(OC)c2)c1 | 6 | 3 | 3 | 14 | 3
O=C(/C=C/c1ccc(Cl)cc1Cl)N(Cc1ccc(Cl)cc1)C1CCS(=O)(=O)C1 (centres undefined) | 79* | -25 | -3 | -2 | 1
CCOC(=O)c1sc2c(c1C)c(=O)n(Cc1ccccc1)c(=O)n2CCN(C)C | . | 8 | -4 | 6 | 1
C[C@]12CC[C@@H]3c4ccc(OC(=O)c5ccccc5)cc4CC[C@H]3[C@@H]1CC[C@@H]2O | 20 | 8 | 3 | 15 | 6
CC1(c2nnc(-c3ccncc3)o2)CC(c2ccc([N+](=O)[O-])cc2)=NO1 (centres undefined) | 7 | -48 | -3 | 10 | 1
CC(OCC(O)CN(C)Cc1nc2ccccc2c(=O)[nH]1)c1ccc(Cl)cc1 (centres undefined) | -4 | -5 | 5 | -1 | -1
O=c1[nH]c(CN2CCN(Cc3ccccc3)CC2)nc2scc(-c3ccccc3)c12 | 27 | 4 | -2 | 24 | -1
CSc1ccccc1NC(=O)Nc1cccc(Cl)c1Cl | 88* | -11 | 10 | -8 | 2
CC(=O)C(Sc1nc(NC(C)(C)C)nc(N(C)C)n1)C(C)=O | 73* | 4 | -1 | -7 | 1
Cc1onc(-c2ccccc2)c1C(=O)Nc1nnc(COc2ccc(Cl)cc2)s1 | 89* | 3 | -7 | -10 | 7
O=C(CCS(=O)(=O)c1ccccc1)NCCS(=O)(=O)c1ccccc1 | -10 | 19 | 1 | -11 | 1
O=c1[nH]cnc(O)c1C(c1cccc([N+](=O)[O-])c1)c1c(O)nc[nH]c1=O | -10 | 12 | -1 | 1 | 3
CNC(=O)NC(=O)COC(=O)c1ccccc1OCc1ccccc1 | 11 | 21 | 2 | 1 | 0
CC(C)C(=O)NC(Nc1cc(C(F)(F)F)ccc1Cl)C(Cl)(Cl)Cl (centres undefined) | 72* | 3 | 1 | -22 | 1
C=CCn1c(=NC(=O)c2ccco2)sc2cc(C(=O)OCC)ccc21 | 84* | -16 | 0 | -18 | 3
Cc1ccc(NC(=O)CCNS(=O)(=O)c2ccc(OC(F)(F)F)cc2)c(O)c1 | . | 4 | -1 | 17 | 2
Cc1sc2ncnc(Oc3ccc(-n4ccnc4)cc3)c2c1C | 24 | -24 | -3 | 11 | 2
Cc1nn(S(=O)(=O)c2cccs2)c(C)c1Sc1ccc([N+](=O)[O-])cc1 | 36 | -27 | -1 | 18 | 2
CN1C(=O)CSC1=NC12CC3CC(CC(C3)C1)C2 | 73* | 8 | -4 | -4 | 0
COc1ccc(-c2cc(-c3ccccc3)nc(SCC(=O)Nc3ncc(C)s3)c2C#N)cc1 | 36 | 16 | 0 | 10 | -1
SMILES | CHOP inh | 697 NFkB inh | XBP1 UPR activ | Jurkat NFkB inh | CHOP UPR activ
COc1ccc(CNc2nc3c(c(C(F)(F)F)n2)CCCCC3)cc1 | 90* | . | . | . | .
CN1C2CCC1CC(OC(=O)C(CO)c1ccccc1)C2 (centres undefined) | -13 | . | -7 | . | -2
O=[N+]([O-])c1c(Nc2ccccn2)cc(Cl)c2nonc12 | 108* | 14 | -11 | 10 | -11
Cc1ccc2nc(-c3cccc(NS(C)(=O)=O)c3)cc(-c3ccccc3)c2c1 | 85* | 6 | 0 | -1 | 1
CCOC(=O)c1c(-c2ccc(C)cc2)csc1NC(=O)C1CC=CCC1C(=O)O (centres undefined) | 24 | 13 | -2 | -10 | -1
CCn1c(=O)c([N+](=O)[O-])c(Cl)c2ccccc21 | 108* | 0 | -6 | -2 | -10
O=C(Nc1nnc(COc2ccccc2)s1)C1CCN(S(=O)(=O)c2ccc(Cl)cc2)CC1 | 80* | 19 | 0 | 5 | 2
CCc1c(C)sc(NC(=O)c2cc(-c3cc(OC)ccc3OC)on2)c1C#N | 86* | 11 | 18 | 7 | 4

Assay outcomes from PubChem.
